Key:
[1] = molecular target: T1, Integrin alpha-V/beta-3 (Homo sapiens, UniProt P05106+P06756); experiment: Displacement of [125I]echistatin from human recombinant alpha-v beta-3 receptor; format: protein-complex assay
Summary of the method: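 Cell extracts of HEK 293 stably transfected with human αvβ3 (~10 × 10^6 receptors/cell) incubated with 30 pM 125I-echistatin in Tris-HCl pH 7.8 buffer with NaCl, Ca/Mg and 0.1% BSA. Nonspecific binding with 1 μM unlabeled echistatin. Bound ligand separated by filtration on poly(ethylenimine)-soaked filters and gamma-counted. Error given as SD.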

[2] = species on record: Rattus norvegicus; experiment: In vitro inhibition of rat osteoclast-mediated bone resorption (BONE RES)
[3] = molecular target: T1, Integrin alpha-V/beta-3; experiment: Displacement of [125I]nonpeptide ligand (compound 7) from purified human recombinant alphaV-beta3; format: protein-complex assay
Summary of the method: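 αvβ3 purified from 293 cells overexpressing human recombinant receptor, captured on wheatgerm agglutinin scintillation proximity beads. Incubated with ~40 pM final 125I-labeled nonpeptide ligand in HEPES pH 7.5 binding buffer with Ca2+/Mg2+, overnight at 4 °C with rocking. Nonspecific binding with 1 μM final cold ligand. Counted by scintillation; IC50 derived. Error given as SD.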

[4] = species on record: Homo sapiens; experiment: In vitro inhibition of the rate of ADP-stimulated human gel-filtered platelet aggregation (PLAGGIN); format: functional
Summary of the method: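 Gel-filtered human platelets at 2×10^8/mL with 0.1 mg/mL human fibrinogen and 1 mM CaCl2. Light-transmittance aggregometry at 37 °C, with aggregation started by 10 μM ADP in the presence of test compound or vehicle.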

[5] = system: Rattus norvegicus; experiment: Inhibition of the increase of serum calcium levels in a dose-dependent fashion after subcutaneous infusion for 6 hr to TPTX rats at doses 0.20, 0.67, and 2 mg/kg/h; format: organism-based; design: route subcutaneous
Summary of the method: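 Rats thyroparathyroidectomized and kept on a low-calcium diet; those with serum Ca < 8 mg/dL used. On day 3, anesthetized rats got subcutaneous infusion of vehicle or compound. Bovine PTH(1–34) at 0.03 nmol/h by osmotic minipump started 30 min later. Serum calcium measured at baseline and at the 4–6 h endpoint. Plasma drug levels measured by the echistatin binding bioassay.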

[6] = Half-life following a 1 mg/kg iv bolus dose to male rats (n=4); format: ADME, organism-based; design: dose 1 mg/kg, route intravenous; conditions: rat, in vivo
[7] = molecular target: T1, Integrin alpha-V/beta-3; experiment: Dissociation constant of radiolabeled compound binding to alpha-v-beta-3; format: protein-complex assay

T1 sequence (P05106 27-788 limits assumed): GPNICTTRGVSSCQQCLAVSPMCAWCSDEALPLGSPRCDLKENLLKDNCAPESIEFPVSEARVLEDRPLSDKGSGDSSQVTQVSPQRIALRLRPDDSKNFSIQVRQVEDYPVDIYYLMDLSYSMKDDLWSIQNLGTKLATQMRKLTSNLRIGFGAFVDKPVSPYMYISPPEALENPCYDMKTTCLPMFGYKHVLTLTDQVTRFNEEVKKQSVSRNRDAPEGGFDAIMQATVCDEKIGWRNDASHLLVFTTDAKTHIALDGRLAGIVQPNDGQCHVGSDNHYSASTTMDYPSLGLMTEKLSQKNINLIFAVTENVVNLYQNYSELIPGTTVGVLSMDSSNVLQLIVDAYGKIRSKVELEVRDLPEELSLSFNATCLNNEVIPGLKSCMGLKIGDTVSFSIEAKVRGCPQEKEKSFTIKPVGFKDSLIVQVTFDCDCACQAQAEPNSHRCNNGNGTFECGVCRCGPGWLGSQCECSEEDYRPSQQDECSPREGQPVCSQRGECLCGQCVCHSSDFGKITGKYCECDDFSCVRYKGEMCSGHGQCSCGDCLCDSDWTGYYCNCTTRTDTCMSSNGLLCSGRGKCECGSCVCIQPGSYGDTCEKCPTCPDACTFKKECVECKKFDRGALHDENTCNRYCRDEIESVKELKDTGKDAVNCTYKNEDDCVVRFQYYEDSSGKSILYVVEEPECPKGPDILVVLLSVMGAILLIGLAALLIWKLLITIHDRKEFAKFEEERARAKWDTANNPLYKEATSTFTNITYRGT
T1 sequence (P06756 31-889 limits assumed): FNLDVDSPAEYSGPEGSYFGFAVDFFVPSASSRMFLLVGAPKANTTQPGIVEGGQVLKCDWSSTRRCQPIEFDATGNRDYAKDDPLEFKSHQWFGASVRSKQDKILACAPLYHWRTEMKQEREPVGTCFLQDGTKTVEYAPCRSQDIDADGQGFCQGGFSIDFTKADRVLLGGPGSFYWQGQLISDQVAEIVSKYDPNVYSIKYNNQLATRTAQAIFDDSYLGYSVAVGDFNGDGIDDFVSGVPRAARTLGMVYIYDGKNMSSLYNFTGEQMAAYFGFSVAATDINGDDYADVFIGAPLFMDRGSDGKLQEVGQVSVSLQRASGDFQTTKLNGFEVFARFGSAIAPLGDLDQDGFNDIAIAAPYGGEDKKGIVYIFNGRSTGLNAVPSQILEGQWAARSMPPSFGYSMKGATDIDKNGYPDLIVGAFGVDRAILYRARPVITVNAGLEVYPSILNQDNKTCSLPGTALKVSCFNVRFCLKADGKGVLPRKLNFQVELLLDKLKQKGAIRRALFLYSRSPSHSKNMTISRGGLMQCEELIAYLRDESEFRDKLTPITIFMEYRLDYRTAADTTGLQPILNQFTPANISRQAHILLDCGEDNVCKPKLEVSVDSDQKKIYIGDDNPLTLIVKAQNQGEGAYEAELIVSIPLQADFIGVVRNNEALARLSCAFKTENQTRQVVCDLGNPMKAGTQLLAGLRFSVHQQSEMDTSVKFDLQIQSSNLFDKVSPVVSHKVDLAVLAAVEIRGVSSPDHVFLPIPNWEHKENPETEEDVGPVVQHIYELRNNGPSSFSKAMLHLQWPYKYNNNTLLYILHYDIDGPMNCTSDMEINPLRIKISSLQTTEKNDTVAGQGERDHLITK
T1 sequence (P06756 891-1048 limits assumed): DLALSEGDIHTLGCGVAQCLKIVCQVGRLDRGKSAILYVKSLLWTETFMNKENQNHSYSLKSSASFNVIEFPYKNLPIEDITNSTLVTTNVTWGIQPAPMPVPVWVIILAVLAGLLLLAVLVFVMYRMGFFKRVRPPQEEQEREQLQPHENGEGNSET

Q: For `O=C(NC[C@H](NS(=O)(=O)c1ccccc1)C(=O)O)c1ccc(OCCNC2=NCCCN2)cc1`, which IC50 [1] is on record?
A: 0.7 nM

Q: And the IC50 [2]?
A: 46 nM

Q: And the IC50 [3]?
A: 0.93 nM

Q: And the IC50 [4]?
A: 44 nM

Q: What does the source list for `O=C(NC[C@H](NS(=O)(=O)c1ccccc1)C(=O)O)c1ccc(CCc2ccc3c(n2)NCCC3)cc1`?
A: IC50 [1]: 0.3 nM; IC50 [2]: 3 nM; IC50 [3]: 0.07 nM; IC50 [4]: 260 nM; IC50 [5]: 200 nM; half-life [6]: < 30 min

Q: With `Nc1cccc(CCc2ccc(C(=O)NC[C@H](NS(=O)(=O)c3ccccc3)C(=O)O)cc2)n1` as the molecule, how does the IC50 [1] read?
A: 0.4 nM

Q: And the IC50 [2]?
A: 8 nM

Q: What about the IC50 [3] of the same molecule?
A: 0.44 nM

Q: And the IC50 [4]?
A: 140 nM

Q: With `Nc1cccc(CCc2ccc(C(=O)NC[C@H](NS(=O)(=O)c3ccc(I)cc3)C(=O)O)cc2)n1` as the molecule, how does the IC50 [1] read?
A: 0.1 nM

Q: What about the Kd [7] of the same molecule?
A: 0.06 nM

Q: What about the IC50 [3] of the same molecule?
A: 0.08 nM

Q: And the IC50 [4]?
A: 1600 nM

Q: For `N=C(N)NCCOc1ccc(C(=O)NC[C@H](NS(=O)(=O)c2ccccc2)C(=O)O)cc1`, which IC50 [1] is on record?
A: 1.8 nM

Q: And the IC50 [2]?
A: 300 nM

Q: And the IC50 [3]?
A: 10.7 nM

Q: What about the IC50 [4] of the same molecule?
A: 17 nM

Q: With `O=C(NC[C@H](NS(=O)(=O)c1ccccc1)C(=O)O)c1ccc(OCCC2CCNCC2)cc1` as the molecule, how does the IC50 [1] read?
A: > 1000 nM

Q: What about the IC50 [3] of the same molecule?
A: > 1000 nM

Q: And the IC50 [4]?
A: 10 nM

From ChEMBL document CHEMBL1133445, “Nonpeptide alpha(v)beta(3) antagonists. 1. Transformation of a potent, integrin-selective alpha(IIb)beta(3) antagonist into a potent alpha(v)beta(3) antagonist” (J Med Chem, 2000)
